The results in this text go back to ChEMBL document CHEMBL3734738, “A structure-activity relationship of non-peptide macrocyclic histone deacetylase inhibitors and their anti-proliferative and anti-inflammatory activities” (Bioorg Med Chem, 2015).

Data set [1] in a line: Selectivity ratio of IC50 for African green monkey Vero cells to IC50 for human MCF7 cells. The settings on record: Vero cells and MCF7 cells, read-out: Ratio IC50. The format is ADME, cell-based. The method in brief: (§1)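 Cell viability (MTS) was measured in A549, MCF-7 and Vero cells kept in DMEM with 10% FBS and 1% penicillin-streptomycin. Cells were plated 24 h before drug, then exposed to a range of concentrations for 72 h, with DMSO held at 0.1%. The ratio divides the Vero IC50 by the IC50 for the tumour line, both from this assay.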

A further data set has as its system Vero. Briefly: Cytotoxicity against African green monkey Vero cells after 72 hrs by MTS assay. It is filed as cell-based. The settings on record: Chlorocebus sabaeus. The method in brief: (§2)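 Cells kept in DMEM with 10% FBS and 1% penicillin-streptomycin, seeded in 96-well plates for 24 h, then exposed to a range of drug concentrations for 72 h at 0.1% DMSO; viability read by MTS assay per manufacturer's protocol.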
In general terms: Tetrazolium assays rely on reduction of a dye to a coloured formazan, in cell work by metabolically active cells.

Data set [2] has as its target T1, Histone deacetylase 1 (Homo sapiens, UniProt Q13547). Nature of the data set: Inhibition of recombinant HDAC1 (unknown origin) expressed in Escherichia coli BL21(DE3) after 60 mins using trichostatin A by label-free mass spectrometry-based SAMDI assay.
A further data set has as its system MCF7. Nature of the data set: Cytotoxicity against human MCF7 cells after 72 hrs by MTS assay. The format is functional, cell-based. The settings on record: Homo sapiens, MCF7, 72 h; read-out: IC50. The method in brief:
as §2

Data set [3] is described as follows: Selectivity ratio of IC50 for African green monkey Vero cells to IC50 for human A549 cells. The settings on record: Vero cells and A549 cells, read-out: Ratio IC50. It is filed as ADME, cell-based. The method in brief: as §1
The test system of the next data set is A549. Briefly: Cytotoxicity against human A549 cells after 72 hrs by MTS assay. It is filed as functional, cell-based. To be noted: Homo sapiens, A549, 72 h; read-out: IC50. A digest of the protocol: as §2
The target of data set [4] is T2, Protein deacetylase HDAC6 (Homo sapiens, UniProt Q9UBN7).
T2 sequence (Q9UBN7 whole entry): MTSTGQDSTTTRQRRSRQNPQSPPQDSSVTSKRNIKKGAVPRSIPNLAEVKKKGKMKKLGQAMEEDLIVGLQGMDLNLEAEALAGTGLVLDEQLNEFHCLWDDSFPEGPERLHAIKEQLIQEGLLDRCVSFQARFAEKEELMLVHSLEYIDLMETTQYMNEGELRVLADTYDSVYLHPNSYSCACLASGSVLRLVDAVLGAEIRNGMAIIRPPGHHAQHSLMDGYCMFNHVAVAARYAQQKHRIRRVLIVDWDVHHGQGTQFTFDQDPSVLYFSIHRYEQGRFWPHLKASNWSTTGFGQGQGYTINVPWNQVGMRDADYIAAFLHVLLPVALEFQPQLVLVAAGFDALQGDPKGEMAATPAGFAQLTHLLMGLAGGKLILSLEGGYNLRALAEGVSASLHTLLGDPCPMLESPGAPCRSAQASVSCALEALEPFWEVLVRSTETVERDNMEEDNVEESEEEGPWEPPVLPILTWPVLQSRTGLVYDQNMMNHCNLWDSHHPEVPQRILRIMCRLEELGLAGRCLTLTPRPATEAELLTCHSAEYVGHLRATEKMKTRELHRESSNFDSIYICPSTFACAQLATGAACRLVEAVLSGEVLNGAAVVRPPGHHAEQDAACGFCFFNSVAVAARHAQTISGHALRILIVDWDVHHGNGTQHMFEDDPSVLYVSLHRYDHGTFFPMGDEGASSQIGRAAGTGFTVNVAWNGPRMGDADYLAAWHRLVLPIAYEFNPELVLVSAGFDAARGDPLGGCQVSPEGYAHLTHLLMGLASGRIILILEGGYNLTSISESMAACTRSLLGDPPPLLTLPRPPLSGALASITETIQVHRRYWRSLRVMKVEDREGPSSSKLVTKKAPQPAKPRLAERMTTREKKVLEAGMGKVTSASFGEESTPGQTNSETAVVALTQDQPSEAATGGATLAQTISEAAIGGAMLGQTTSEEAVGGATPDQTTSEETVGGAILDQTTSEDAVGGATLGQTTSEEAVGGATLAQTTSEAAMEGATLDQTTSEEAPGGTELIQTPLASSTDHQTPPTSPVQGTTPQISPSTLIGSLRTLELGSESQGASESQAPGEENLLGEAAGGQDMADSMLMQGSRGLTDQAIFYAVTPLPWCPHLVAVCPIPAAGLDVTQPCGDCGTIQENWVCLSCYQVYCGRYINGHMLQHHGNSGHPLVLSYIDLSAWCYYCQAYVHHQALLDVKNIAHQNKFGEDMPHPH
Briefly: Inhibition of recombinant HDAC6 (unknown origin) expressed in Escherichia coli BL21(DE3) after 60 mins using trichostatin A by label-free mass spectrometry-based SAMDI assay.

The target of another data set is T3, Histone deacetylase 8 (Homo sapiens, UniProt Q9BY41).
T3 sequence (Q9BY41 whole entry): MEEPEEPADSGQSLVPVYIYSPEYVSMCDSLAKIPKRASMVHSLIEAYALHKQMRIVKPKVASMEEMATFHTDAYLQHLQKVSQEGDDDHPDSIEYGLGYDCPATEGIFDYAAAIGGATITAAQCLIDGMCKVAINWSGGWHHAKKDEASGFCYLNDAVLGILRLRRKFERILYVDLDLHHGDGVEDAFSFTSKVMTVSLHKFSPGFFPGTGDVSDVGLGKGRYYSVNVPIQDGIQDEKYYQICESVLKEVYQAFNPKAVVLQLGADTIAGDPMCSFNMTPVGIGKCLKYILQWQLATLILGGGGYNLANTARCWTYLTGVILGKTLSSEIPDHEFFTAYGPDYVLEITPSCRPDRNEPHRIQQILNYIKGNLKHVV
Briefly: Inhibition of recombinant HDAC8 (unknown origin) expressed in Escherichia coli BL21(DE3) after 60 mins using trichostatin A by label-free mass spectrometry-based SAMDI assay.

Data set [5] deals with BEAS-2B. Nature of the data set: Antiinflammatory activity in human BEAS2B cells assessed as inhibition of NTHi-induced IL-1alpha mRNA expression at 1 uM treated 2 hrs before NTHi stimulation measured after 1.5 hrs by Q-PCR analysis. It is filed as functional, cell-based. The method in brief: (§3)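 BEAS-2B cells pretreated 2 h with inhibitor at 1 μM, then stimulated 1.5 h with NTHi; PBS-treated cells as unstimulated control. Total RNA isolated with TRIzol, reverse transcribed, and TNF-α, IL-1α, IL-1β mRNA quantified by SYBR Green real-time PCR with 500 nM primers, reactions in triplicate; mean of n=3, representative of three independent experiments.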

The subject of data set [6] is BEAS-2B. Briefly: Antiinflammatory activity in human BEAS2B cells assessed as inhibition of NTHi-induced IL-1beta mRNA expression at 1 uM treated 2 hrs before NTHi stimulation measured after 1.5 hrs by Q-PCR analysis. The format is functional, cell-based. The method in brief: as §3
A short description of data set [7]: Inhibition of NTHi-induced NF-kappaB activation in human BEAS-2B cells treated 1 hr before NTHi stimulation measured after 5 hrs by luciferase assay. It is filed as cell-based. To be noted: Homo sapiens, BEAS-2B; read-out: IC50.
Data set [8] relates to BEAS-2B. Nature of the data set: Antiinflammatory activity in human BEAS2B cells assessed as inhibition of NTHi-induced TNFalpha mRNA expression at 1 uM treated 2 hrs before NTHi stimulation measured after 1.5 hrs by Q-PCR analysis. The format is functional, cell-based. The method in brief:
as §3

The species entered for another data set is Homo sapiens. To be noted: at 1 µM.
Data set [9] deals with T1, Histone deacetylase 1. Briefly: Inhibition of recombinant HDAC1 (unknown origin) expressed in Escherichia coli BL21(DE3) at 10 uM after 60 mins using trichostatin A by label-free mass spectrometry-based SAMDI assay.

The source made the active and inactive calls. The calls are words filed in the database; no cut-off is given here.

T1 sequence (Q13547 whole entry): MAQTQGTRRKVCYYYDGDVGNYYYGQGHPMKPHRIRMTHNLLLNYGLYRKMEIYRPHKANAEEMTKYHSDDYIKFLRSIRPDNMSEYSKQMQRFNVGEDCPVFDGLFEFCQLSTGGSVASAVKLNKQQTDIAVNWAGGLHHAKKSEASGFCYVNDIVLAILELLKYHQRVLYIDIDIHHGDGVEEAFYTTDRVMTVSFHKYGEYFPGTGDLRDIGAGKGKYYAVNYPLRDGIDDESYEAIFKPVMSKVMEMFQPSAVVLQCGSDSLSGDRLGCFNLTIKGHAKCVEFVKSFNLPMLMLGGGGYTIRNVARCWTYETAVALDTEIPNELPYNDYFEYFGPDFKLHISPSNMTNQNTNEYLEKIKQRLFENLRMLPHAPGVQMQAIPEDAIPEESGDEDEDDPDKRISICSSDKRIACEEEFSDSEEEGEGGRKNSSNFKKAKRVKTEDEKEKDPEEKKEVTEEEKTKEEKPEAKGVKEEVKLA

As a reminder, the IC50 is the midpoint of a concentration-inhibition curve. With `CC[C@H]1OC(=O)[C@H](C)C(=O)[C@H](C)[C@@H](O[C@@H]2O[C@H](C)C[C@H](N(C)Cc3cccc(-c4cn(CCCCCCC(=O)NO)nn4)c3)[C@H]2O)[C@@](C)(OC)C[C@@H](C)C2=NCCN3C(=O)O[C@@]1(C)[C@H]3[C@H]2C`, the selectivity ratio was determined as 23 in data set [1] and 2.7 in data set [3]. Further, the IC50 was above 20000 nM in the data set with Vero; 54.5 nM at Histone deacetylase 1 [2]; 860 nM in the data set with MCF7; 7480 nM in the data set on A549; 3.76 nM in data set [4]; 310 nM on Histone deacetylase 8.

What is called inhibition is the drop in the measured response relative to a control, in per cent. Take `CC[C@H]1OC(=O)[C@H](C)C(=O)[C@H](C)[C@@H](O[C@@H]2O[C@H](C)C[C@H](N(C)Cc3ccc(-c4cn(CCCCCCC(=O)NO)nn4)cc3)[C@H]2O)[C@@](C)(OC)C[C@@H](C)C2=NCCN3C(=O)O[C@@]1(C)[C@H]3[C@H]2C`: the inhibition result with BEAS-2B [5], in the data set with BEAS-2B [6] and in the data set on BEAS-2B [8] was “Active” in each case. In addition, the IC50 at Histone deacetylase 1 [2] was found to be 20.8 nM; in data set [7], 47.2 nM; in the data set with MCF7 it was 1980 nM; in the data set on A549, 2190 nM; in data set [4], 6.99 nM; at Histone deacetylase 8, 1500 nM. Besides, the Imax in the data set filed under Homo sapiens came out at 35.3%.

Regarding `CC[C@@H]1OC(=O)[C@@H](C)[C@H](O[C@H]2C[C@@](C)(OC)[C@@H](O)[C@H](C)O2)[C@@H](C)[C@H](O[C@H]2O[C@@H](C)C[C@@H](N(C)C)[C@@H]2O)[C@](C)(O)C[C@H](C)CN(Cc2ccc(-c3cn(CCCCCCC(=O)NO)nn3)cc2)[C@H](C)[C@H](O)[C@@]1(C)O`, the inhibition entry in the data set on BEAS-2B [5], in the data set on BEAS-2B [6] and in the data set with BEAS-2B [8] was “Active” throughout. The IC50 with Vero was found to be 6660 nM; at Histone deacetylase 1 [2] it was 16.1 nM; in [7] it was 244 nM; in the data set on MCF7, 6300 nM; with A549, 8280 nM; in [4], 4.72 nM. For the same compound, the IC50 at Histone deacetylase 8 was 1700 nM. This compound also yielded an Imax in the data set filed under Homo sapiens of 31.4%.

Consider `CC[C@@H]1OC(=O)[C@@H](C)[C@H](O[C@H]2C[C@@](C)(OC)[C@](O)(CN(C)Cc3ccc(-c4cn(CCCCCCC(=O)NO)nn4)cc3)[C@H](C)O2)[C@H](C)[C@H](O[C@@H]2O[C@H](C)C[C@H](N(C)C)[C@H]2O)[C@@](C)(OC)C[C@H](C)C(=O)[C@@H](C)[C@@H](O)[C@@]1(C)O`, for which the inhibition result in the data set on BEAS-2B [5], in the data set with BEAS-2B [6] and in the data set with BEAS-2B [8] was “Active” in each case. Moreover, the IC50 came to 1550 nM in the data set on Vero; 23.9 nM on Histone deacetylase 1 [2]; 197 nM in [7]; 690 nM with MCF7; 990 nM in the data set on A549; 2.85 nM in [4]. On Histone deacetylase 8, the IC50 amounted to 1840 nM. In the data set filed under Homo sapiens, this compound gave an Imax of 35.6%.

In the case of `CC[C@H]1OC(=O)[C@H](C)[C@@H](O[C@@H]2C[C@](C)(OC)[C@@](O)(CN(C)Cc3ccc(-c4cn(CCCC(=O)NO)nn4)cc3)[C@@H](C)O2)[C@@H](C)[C@@H](O[C@H]2O[C@@H](C)C[C@@H](N(C)C)[C@@H]2O)[C@](C)(OC)C[C@@H](C)C(=O)[C@H](C)[C@H](O)[C@]1(C)O`, the inhibition at Histone deacetylase 1 [9] was found to be 27%. Further, the figures for the IC50 (at Histone deacetylase 1 [2]; in data set [4]; at Histone deacetylase 8) were above 10000 nM, 361 nM and 2530 nM, respectively.
